Calls of active or inactive are those of the source. The calls are words filed in the database; no cut-off is given here.
Tests used:
[1] = Cytotoxicity against human PBMC assessed as cell viability by MTS assay; type: cell-based; conditions: read-out: TC50 (the source's name)
[2] = molecular target: T1, C-C chemokine receptor type 9 (Homo sapiens) (UniProt P51686); test: Inhibition of CCR9 (unknown origin) at 10 uM relative to control
T1 sequence (whole entry): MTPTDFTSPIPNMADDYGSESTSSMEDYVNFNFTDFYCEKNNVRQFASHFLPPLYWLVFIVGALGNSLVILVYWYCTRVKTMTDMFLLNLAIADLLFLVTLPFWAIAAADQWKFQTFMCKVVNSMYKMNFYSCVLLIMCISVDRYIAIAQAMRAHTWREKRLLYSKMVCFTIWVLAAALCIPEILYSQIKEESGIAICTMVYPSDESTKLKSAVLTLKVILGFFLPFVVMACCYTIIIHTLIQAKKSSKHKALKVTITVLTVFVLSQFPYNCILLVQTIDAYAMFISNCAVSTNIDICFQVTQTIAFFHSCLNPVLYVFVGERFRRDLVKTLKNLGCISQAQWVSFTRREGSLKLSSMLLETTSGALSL

[3] = Half life in rat liver microsomes at 1 uM incubated for 3 mins prior to NADPH addition by LC-MS/MS analysis; type: ADME
[4] = molecular target: T2, C-X-C chemokine receptor type 5 (Homo sapiens) (UniProt P32302); test: Inhibition of CXCR5 (unknown origin) at 10 uM relative to control
T2 sequence (whole entry): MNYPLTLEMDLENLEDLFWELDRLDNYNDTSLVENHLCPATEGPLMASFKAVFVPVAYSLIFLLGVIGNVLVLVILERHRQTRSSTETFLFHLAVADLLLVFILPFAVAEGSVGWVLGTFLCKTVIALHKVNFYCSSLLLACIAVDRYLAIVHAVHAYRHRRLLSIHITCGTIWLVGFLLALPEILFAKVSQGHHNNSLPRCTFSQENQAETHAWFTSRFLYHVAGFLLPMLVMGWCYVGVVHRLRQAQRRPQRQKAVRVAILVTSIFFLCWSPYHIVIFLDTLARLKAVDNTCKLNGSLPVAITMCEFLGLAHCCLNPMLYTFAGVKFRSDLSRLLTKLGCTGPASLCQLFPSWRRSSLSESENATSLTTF

[5] = molecular target: C-C chemokine receptor type 5 (Homo sapiens) (UniProt P51681); test: Inhibition of CCR5 (unknown origin) at 10 uM relative to control
Chain of C-C chemokine receptor type 5 (Homo sapiens) (P51681 whole entry, looked up): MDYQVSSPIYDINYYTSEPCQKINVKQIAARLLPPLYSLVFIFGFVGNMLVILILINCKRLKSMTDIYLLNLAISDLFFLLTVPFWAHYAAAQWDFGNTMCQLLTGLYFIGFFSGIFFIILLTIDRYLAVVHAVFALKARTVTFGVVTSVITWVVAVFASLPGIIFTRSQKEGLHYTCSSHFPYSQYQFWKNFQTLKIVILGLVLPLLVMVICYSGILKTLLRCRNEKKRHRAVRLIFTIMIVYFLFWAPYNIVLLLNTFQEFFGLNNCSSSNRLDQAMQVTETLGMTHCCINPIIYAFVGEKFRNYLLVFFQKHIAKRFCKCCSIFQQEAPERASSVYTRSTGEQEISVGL

Mus musculus [6] = test: Induction of WBC mobilization in sc dosed Harlan C57BL/6 mouse after 1 to 8 hrs by LC/MS/MS analysis; type: functional, organism-based
Outline: (§1)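 Harlan mice were given a single subcutaneous dose at 5, 10 or 20 mg/kg. Blood was sampled at multiple time points over about 8 h, and each sample was used for both total circulating WBC count and plasma drug level. Counts and concentrations were plotted against time for each dose.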

[7] = Elimination half life in jugular pre-cannulated CRL Sprague-Dawley rat at 10 mg/kg, po; type: ADME, organism-based; design: dose 10 mg/kg, route oral; conditions: in vivo, read-out: beta t1/2 (converted)
[8] = Oral bioavailability in jugular pre-cannulated CRL Sprague-Dawley rat at 10 mg/kg; type: ADME, organism-based; conditions: in vivo
Outline: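 Oral dosing by gavage at 10 mg/kg, with an i.v. arm at 2 mg/kg. Plasma AUC was calculated for each route, and F was obtained from the dose-normalised ratio of oral to i.v. AUC.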

[9] = Intrinsic clearance in mouse liver microsomes at 1 uM incubated for 3 mins prior to NADPH addition by LC-MS/MS analysis; type: ADME, Microsome; conditions: 0.05 h
[10] = Elimination half life in jugular pre-cannulated Harlan Sprague-Dawley rat at 2 mg/kg, iv; type: ADME, organism-based; design: dose 2 mg/kg, route intravenous; conditions: in vivo, read-out: beta t1/2 (converted)
[11] = molecular target: C-C chemokine receptor type 2 (Homo sapiens) (UniProt P41597); test: Inhibition of CCR2B (unknown origin) at 10 uM relative to control
Chain of C-C chemokine receptor type 2 (Homo sapiens) (P41597 whole entry, looked up): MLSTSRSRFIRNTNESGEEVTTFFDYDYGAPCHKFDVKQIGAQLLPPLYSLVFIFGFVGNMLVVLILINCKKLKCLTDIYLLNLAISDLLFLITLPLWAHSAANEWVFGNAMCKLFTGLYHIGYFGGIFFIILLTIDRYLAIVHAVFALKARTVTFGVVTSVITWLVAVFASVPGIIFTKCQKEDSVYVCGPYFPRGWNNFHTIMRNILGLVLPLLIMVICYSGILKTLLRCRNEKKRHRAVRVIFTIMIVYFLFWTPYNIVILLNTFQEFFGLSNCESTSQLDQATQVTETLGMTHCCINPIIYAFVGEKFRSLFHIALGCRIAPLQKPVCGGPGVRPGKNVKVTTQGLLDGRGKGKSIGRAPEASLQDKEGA

[12] = Plasma concentration in Harlan C57BL/6 mouse at 5 mg/kg, sc after 1 hr by LC/MS/MS analysis; type: ADME, organism-based; design: dose 5 mg/kg, route subcutaneous; outline: as §1
[13] = molecular target: C-X-C chemokine receptor type 6 (Homo sapiens) (UniProt O00574); test: Inhibition of CXCR6 (unknown origin) at 10 uM relative to control
Chain of C-X-C chemokine receptor type 6 (Homo sapiens) (O00574 whole entry, looked up): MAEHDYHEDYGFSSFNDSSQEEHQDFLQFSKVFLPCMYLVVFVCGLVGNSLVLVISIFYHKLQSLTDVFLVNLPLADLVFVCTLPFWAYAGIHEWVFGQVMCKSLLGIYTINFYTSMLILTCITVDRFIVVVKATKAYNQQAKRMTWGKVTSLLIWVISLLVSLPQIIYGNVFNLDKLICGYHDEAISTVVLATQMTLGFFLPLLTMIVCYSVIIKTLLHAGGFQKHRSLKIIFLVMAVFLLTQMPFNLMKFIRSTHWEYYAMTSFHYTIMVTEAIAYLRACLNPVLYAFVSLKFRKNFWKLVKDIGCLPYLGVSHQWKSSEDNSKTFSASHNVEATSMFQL

[14] = molecular target: T3, C-X-C chemokine receptor type 1 (Homo sapiens) (UniProt P25024); test: Inhibition of CXCR1 (unknown origin) at 10 uM relative to control
T3 sequence (whole entry): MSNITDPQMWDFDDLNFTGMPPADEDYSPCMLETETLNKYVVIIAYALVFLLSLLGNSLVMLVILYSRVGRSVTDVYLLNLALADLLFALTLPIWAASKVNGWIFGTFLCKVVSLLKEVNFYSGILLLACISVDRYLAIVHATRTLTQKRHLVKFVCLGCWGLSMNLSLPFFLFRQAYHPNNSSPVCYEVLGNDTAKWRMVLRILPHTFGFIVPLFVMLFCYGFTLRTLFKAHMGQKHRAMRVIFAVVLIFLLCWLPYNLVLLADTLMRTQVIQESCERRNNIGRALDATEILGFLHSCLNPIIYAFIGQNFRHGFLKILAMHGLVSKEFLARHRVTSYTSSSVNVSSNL

Mus musculus [15] = test: Induction of WBC mobilization in Harlan C57BL/6 mouse at 5 to 20 mg/kg, sc after 6 to 8 hrs by LC/MS/MS analysis relative to control; type: functional, organism-based; outline: as §1
[16] = molecular target: C-X-C chemokine receptor type 4 (Homo sapiens, UniProt P61073)
Chain of C-X-C chemokine receptor type 4 (P61073 whole entry): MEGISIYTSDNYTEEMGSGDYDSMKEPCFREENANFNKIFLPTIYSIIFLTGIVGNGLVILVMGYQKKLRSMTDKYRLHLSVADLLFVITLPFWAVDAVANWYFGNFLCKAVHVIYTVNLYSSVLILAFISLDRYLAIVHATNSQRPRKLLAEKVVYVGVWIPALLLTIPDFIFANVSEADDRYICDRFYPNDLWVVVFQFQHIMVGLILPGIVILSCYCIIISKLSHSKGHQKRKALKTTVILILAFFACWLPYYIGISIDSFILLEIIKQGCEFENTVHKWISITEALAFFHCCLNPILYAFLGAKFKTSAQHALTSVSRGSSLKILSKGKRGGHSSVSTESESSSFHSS

[17] = Plasma concentration in Harlan C57BL/6 mouse at 20 mg/kg, sc after 1 hr by LC/MS/MS analysis; type: ADME, organism-based; design: dose 20 mg/kg, route subcutaneous; outline: as §1
[18] = molecular target: T4, C-C chemokine receptor type 6 (Homo sapiens) (UniProt P51684); test: Inhibition of CCR6 (unknown origin) at 10 uM relative to control
T4 sequence (whole entry): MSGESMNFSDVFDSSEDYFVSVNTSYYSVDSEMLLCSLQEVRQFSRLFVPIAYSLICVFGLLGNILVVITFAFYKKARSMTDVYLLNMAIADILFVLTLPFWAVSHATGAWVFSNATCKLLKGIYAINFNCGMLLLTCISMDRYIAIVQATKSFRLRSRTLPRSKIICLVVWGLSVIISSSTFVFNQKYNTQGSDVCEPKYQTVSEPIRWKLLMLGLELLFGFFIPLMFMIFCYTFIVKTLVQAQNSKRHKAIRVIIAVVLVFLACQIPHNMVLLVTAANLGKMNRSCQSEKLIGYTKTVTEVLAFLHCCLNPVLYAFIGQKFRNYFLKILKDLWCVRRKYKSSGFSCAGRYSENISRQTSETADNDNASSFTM

[19] = Cytotoxicity against human MAGI-CCR5 cells assessed as cell viability after 2 to 6 days by MTS assay; conditions: MAGI-CCR5 cells
[20] = Aqueous solubility in PBS at 7.4 after 90 mins by nephelometric analysis; type: physicochemical; conditions: pH 7.4
[21] = Plasma concentration in Harlan C57BL/6 mouse at 10 mg/kg, sc after 1 hr by LC/MS/MS analysis; type: ADME, organism-based; design: dose 10 mg/kg, route subcutaneous; outline: as §1

inhibition [2]: < 10%
half-life at 1 µM [3]: 0.65 h
inhibition [4]: < 10%
inhibition [5]: < 10%
half-life [7]: 6 h
bioavailability [8]: 63%
CLH [9]: 64 µL/min/mg
half-life [10]: 1.2 h
inhibition [11]: < 10%
concentration at 1 h [12]: 725 ng/mL
inhibition [13]: < 10%
inhibition [14]: < 10%
IC90 [16]: 0.24 µM
concentration at 1 h [17]: 1540 ng/mL
inhibition [18]: < 10%
solubility kinetic at […] [20]: > 274 µM
concentration at 1 h [21]: 1020 ng/mL
Compound: NCCCCN(C[C@H]1Cc2ccccc2CN1)[C@H]1CCCc2cccnc21
CC50 [1]: 47 µM
Activity (Mus musculus [6]): Dose-dependent effect
Activity (Mus musculus [15]): inactive
CC50 [19]: > 10 µM
